{"source": "ChEMBL document CHEMBL1139721", "about": "“Inhibition of P-glycoprotein-mediated multidrug efflux by aminomethylene and ketomethylene analogs of reversins” (Bioorg Med Chem Lett, 2006)", "note": "Peptide text beside a SMILES is read from it. * marks the point of attachment. Cbz = O=C(OCc1ccccc1)*; Boc = CC(C)(C)OC(=O)*; OcHex = C1CCC(O*)CC1; OBn = c1ccc(CO*)cc1; OtBu = CC(C)(C)O*", "data": [{"system": "K562/R7", "test": "Inhibition of P-glycoprotein-mediated daunorubicin efflux in K562/R7 cells at 10 uM relative to control", "format": "cell-based", "conditions": "Homo sapiens", "summary_of_the_method": "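K562/R7 human leukemic cells with high P-glycoprotein expression, 1 million per mL RPMI 1640, incubated 1 h at 37 °C with daunorubicin (10 μM final) with or without inhibitor at 10 µM. Cells washed twice in ice-cold PBS, held on ice, then read by flow cytometry. Activity expressed relative to cyclosporin A (2 μM final, set as 100%). Duplicates, at least three separate experiments; SD reported.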", "units": {"inhibition": "%"}, "values": [{"smiles": "CC(C)C(OC(=O)CC[C@H](NCCCC(=O)N[C@@H](CCC(=O)OCc1ccccc1)C(=O)OCc1ccccc1)C(=O)OCc1ccccc1)C(C)C", "inhibition": 54.7}, {"smiles": "CC(C)C(OC(=O)CC[C@H](NC(=O)OC(C)(C)C)C(=O)N[C@@H](CCCCNC(=O)OCc1ccccc1)C(=O)OC(C)(C)C)C(C)C", "inhibition": 52.7}, {"smiles": "CC(C)(C)OC(=O)N[C@@H](CCC(=O)OC1CCCCC1)C(=O)N[C@@H](CCCCNC(=O)OCc1ccccc1)C(=O)OC(C)(C)C", "note": "(Boc-Glu(OcHex)-Lys(Cbz)-OtBu)", "inhibition": 85.4}, {"smiles": "O=C(CCCN[C@@H](CCC(=O)OC1CCCCC1)C(=O)OCc1ccccc1)N[C@@H](CCC(=O)OCc1ccccc1)C(=O)OCc1ccccc1", "inhibition": 98.3}, {"smiles": "CC(C)(C)OC(=O)N[C@@H](CCC(=O)OCc1ccccc1)CN[C@@H](CCCCNC(=O)OCc1ccccc1)C(=O)OC(C)(C)C", "inhibition": 79.1}, {"smiles": "O=C(CCC(=O)N[C@@H](CCC(=O)OCc1ccccc1)C(=O)OCc1ccccc1)N[C@@H](CCC(=O)OCc1ccccc1)C(=O)OCc1ccccc1", "inhibition": 93.7}, {"smiles": "O=C(CCC(=O)N[C@@H](CCC(=O)OC1CCCCC1)C(=O)OCc1ccccc1)N[C@@H](CCC(=O)OCc1ccccc1)C(=O)OCc1ccccc1", "inhibition": 94.5}, {"smiles": "CC(C)(C)OC(=O)N[C@@H](CC(=O)OCc1ccccc1)C(=O)CCC(=O)N[C@@H](CCCCNC(=O)OCc1ccccc1)C(=O)OC(C)(C)C", "inhibition": 86.6}, {"smiles": "CC(C)C(OC(=O)CC[C@@H](C(=O)OCc1ccccc1)N(CCCC(=O)N[C@@H](CCC(=O)OCc1ccccc1)C(=O)OCc1ccccc1)CCCC(=O)N[C@@H](CCC(=O)OCc1ccccc1)C(=O)OCc1ccccc1)C(C)C", "inhibition": 3.35}, {"smiles": "CC(C)(C)OC(=O)N[C@H](CN[C@@H](CCCCNC(=O)OCc1ccccc1)C(=O)OC(C)(C)C)CC(=O)OCc1ccccc1", "inhibition": 74.1}, {"smiles": "O=C(CCCN[C@@H](CC(=O)OCc1ccccc1)C(=O)OCc1ccccc1)N[C@@H](CCC(=O)OCc1ccccc1)C(=O)OCc1ccccc1", "inhibition": 82.2}, {"smiles": "CC(C)(C)OC(=O)N[C@@H](CC(=O)OCc1ccccc1)C(=O)N[C@@H](CCCCNC(=O)OCc1ccccc1)C(=O)OC(C)(C)C", "note": "(Boc-Asp(OBn)-Lys(Cbz)-OtBu)", "inhibition": 72.7}]}]}
